Usually IC50 stands for the midpoint of a concentration-inhibition curve. High values mean a need for much substance, low ones inhibition by little substance.

9 compounds from paper PMC9064382 (RSC Advances, 2019) can be followed below.

One data set deals with T1, hOCT1 (Homo sapiens, UniProt O15245).
T1 sequence (O15245 1-554): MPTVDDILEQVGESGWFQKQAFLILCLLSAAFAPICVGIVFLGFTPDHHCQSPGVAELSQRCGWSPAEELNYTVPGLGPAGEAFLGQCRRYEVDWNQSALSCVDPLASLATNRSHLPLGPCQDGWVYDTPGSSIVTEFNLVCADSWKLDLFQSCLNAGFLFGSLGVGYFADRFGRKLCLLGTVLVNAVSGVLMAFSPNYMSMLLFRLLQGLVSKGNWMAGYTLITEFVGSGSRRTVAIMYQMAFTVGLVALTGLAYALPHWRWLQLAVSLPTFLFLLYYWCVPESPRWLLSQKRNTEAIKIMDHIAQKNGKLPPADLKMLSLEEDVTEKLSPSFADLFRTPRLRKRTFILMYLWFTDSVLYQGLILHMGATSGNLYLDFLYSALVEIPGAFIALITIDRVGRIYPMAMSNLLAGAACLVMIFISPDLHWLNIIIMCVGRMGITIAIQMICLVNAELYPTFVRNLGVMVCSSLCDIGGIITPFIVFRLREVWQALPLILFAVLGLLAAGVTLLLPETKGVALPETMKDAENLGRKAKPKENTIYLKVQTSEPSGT
Put plainly: Uptake of aconitum alkaloids in hOCT1-transfected cells vs mock. It is filed as in vitro ADME. To be noted: 10 μm, 5 min.

Data set [1] is classed as in vivo, Sprague-Dawley (SD) rats. The note with it: pretreatment with the named substance, rats.
Data set [2] addresses T2, hOATP1B1 (Homo sapiens, UniProt Q9Y6L6).
T2 sequence (Q9Y6L6 1-691): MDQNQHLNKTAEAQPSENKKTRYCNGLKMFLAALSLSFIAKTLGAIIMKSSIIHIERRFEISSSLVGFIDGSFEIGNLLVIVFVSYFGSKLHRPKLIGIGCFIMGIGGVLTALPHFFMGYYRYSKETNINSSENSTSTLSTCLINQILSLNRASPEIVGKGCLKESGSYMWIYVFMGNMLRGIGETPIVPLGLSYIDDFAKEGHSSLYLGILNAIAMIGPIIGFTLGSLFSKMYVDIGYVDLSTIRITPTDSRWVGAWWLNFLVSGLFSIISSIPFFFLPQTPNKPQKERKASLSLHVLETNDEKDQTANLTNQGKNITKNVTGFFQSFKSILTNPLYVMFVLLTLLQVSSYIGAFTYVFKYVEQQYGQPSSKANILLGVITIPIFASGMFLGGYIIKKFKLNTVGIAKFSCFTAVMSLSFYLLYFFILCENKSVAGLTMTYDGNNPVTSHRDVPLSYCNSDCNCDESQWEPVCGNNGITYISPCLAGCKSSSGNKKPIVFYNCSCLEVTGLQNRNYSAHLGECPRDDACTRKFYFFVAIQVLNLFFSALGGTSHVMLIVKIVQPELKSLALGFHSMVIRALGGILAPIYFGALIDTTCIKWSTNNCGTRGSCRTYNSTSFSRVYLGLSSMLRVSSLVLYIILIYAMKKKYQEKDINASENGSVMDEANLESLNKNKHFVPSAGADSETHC
Description: Uptake of aconitum alkaloids in hOATP1B1-transfected HEK293 cells vs mock. It is filed as in vitro ADME. The note with it: 10 μm, 2 min. Summed up: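 HEK293-hOATP1B1 and mock cells were grown in DMEM with 10% FBS, seeded at 2 × 10^5/well and cultured 48 h. They were rinsed, preincubated 10 min at 37 °C in DPBS pH 7.4, then exposed to the alkaloid for 2 min at 37 °C. After three ice-cold DPBS rinses and methanol lysis, supernatants were measured by UPLC-MS/MS (positive MRM, sinomenine internal standard). Results were normalised to BCA protein; n = 3, t-test versus mock.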

For data set [3], the target named is T3, hOATP1B3 (Homo sapiens, UniProt Q9NPD5).
T3 sequence (Q9NPD5 1-702): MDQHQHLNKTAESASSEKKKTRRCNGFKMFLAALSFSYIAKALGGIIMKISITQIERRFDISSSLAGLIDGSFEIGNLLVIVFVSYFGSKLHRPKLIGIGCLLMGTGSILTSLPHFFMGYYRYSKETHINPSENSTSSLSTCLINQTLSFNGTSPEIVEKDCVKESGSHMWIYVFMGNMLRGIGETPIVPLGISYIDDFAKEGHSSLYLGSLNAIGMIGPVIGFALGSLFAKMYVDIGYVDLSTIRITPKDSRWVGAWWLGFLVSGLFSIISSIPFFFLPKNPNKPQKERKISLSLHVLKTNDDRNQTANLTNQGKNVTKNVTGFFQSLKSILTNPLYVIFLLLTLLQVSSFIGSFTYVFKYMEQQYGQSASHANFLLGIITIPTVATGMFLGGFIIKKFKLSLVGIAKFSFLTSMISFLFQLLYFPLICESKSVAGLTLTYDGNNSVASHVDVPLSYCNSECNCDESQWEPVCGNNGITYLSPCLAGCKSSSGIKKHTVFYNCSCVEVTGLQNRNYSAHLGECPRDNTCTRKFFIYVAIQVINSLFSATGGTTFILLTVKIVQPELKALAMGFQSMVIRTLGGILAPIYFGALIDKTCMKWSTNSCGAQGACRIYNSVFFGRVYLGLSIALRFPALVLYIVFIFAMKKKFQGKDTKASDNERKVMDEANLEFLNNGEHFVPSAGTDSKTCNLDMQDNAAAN
Put plainly: Uptake of aconitum alkaloids in hOATP1B3-transfected HEK293 cells vs mock. It is filed as in vitro ADME. To be noted: 10 μm, 2 min, HEK293-hOATP1B3 vs mock.

In the next data set the target is T4, hOATP2B1 (Homo sapiens, UniProt O94956).
T4 sequence (O94956 1-709): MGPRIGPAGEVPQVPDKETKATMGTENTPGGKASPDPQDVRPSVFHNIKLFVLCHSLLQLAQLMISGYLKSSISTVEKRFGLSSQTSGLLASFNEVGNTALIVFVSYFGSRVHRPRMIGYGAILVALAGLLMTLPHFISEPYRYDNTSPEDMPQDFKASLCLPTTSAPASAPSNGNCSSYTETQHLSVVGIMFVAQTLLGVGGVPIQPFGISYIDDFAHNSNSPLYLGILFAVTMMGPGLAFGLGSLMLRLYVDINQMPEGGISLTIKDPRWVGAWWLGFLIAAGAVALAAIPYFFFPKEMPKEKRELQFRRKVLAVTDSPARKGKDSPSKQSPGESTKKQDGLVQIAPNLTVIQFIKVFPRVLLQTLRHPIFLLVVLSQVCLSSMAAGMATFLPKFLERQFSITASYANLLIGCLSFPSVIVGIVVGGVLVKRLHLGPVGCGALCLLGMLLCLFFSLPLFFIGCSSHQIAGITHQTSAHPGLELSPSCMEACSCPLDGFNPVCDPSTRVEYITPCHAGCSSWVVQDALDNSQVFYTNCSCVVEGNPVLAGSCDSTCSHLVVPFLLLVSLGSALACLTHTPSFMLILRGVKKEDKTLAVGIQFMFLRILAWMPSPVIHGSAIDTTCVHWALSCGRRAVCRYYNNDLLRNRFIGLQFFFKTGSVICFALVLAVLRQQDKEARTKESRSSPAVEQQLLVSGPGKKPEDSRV
It is filed as in vitro ADME. The note with it: for inhibition of hOATP2B1: screening at 100 μm. Summed up: (§1)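 Transfected and mock cells were incubated 2 min at 37 °C with 200 nmol L−1 3H-ES plus test compound. The screen used a single 100 μmol L−1 concentration with reference inhibitors as positive controls, giving an inhibition rate (n = 3, mean ± sd). […] DMSO was <0.2%. Cells were stopped with cold DPBS, rinsed three times, lysed in 0.1 mol L−1 NaOH and counted by scintillation (dpm).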

In the next data set the target is T5, hOCT2 (Homo sapiens, UniProt O15244).
T5 sequence (O15244 1-555): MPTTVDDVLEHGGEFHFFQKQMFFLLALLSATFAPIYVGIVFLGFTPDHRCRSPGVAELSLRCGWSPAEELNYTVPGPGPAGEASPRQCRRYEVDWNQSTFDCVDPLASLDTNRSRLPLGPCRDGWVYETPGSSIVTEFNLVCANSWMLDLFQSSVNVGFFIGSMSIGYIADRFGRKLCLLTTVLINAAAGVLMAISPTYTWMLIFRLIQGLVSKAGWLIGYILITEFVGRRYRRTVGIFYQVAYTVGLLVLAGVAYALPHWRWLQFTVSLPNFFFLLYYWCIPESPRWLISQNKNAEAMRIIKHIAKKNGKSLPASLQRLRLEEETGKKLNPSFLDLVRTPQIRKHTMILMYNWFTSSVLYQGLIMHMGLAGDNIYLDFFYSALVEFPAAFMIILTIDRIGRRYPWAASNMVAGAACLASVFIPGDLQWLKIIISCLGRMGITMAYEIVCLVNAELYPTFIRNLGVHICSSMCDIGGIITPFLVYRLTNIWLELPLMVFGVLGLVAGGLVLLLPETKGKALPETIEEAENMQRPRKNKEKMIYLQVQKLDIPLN
Description: Inhibition of 14C-TEA uptake in hOCT2-transfected cells by liquorice ingredients. To be noted: for inhibitory rate on hOCT2: 100 μm, 5 μmol L^−1 14C-TEA, 5 min. It is filed as in vitro ADME.

For the next data set, the target named is T6, hOAT3 (Homo sapiens, UniProt Q8TCC7).
T6 sequence (Q8TCC7 1-542): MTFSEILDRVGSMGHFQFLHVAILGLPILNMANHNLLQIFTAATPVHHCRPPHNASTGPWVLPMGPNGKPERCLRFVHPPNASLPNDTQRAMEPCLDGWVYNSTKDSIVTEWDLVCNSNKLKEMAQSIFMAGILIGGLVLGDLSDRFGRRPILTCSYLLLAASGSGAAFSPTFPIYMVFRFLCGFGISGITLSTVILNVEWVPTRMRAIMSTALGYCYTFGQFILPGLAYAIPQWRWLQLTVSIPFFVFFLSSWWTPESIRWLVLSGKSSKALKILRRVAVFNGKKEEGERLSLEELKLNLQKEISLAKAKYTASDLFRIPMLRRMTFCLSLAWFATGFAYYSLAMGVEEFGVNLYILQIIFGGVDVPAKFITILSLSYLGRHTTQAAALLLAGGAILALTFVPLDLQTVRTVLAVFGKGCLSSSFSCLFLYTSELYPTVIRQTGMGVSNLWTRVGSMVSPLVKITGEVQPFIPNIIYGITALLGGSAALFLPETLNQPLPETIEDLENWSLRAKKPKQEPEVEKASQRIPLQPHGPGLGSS
Description: Inhibition of 3H-ES uptake in hOAT3-transfected cells by liquorice ingredients. It is filed as in vitro ADME. Summed up:
as §1

Data set [4] addresses T2, hOATP1B1. It is filed as in vitro ADME. The note with it: screening at 100 μm.
Data set [5] addresses T3, hOATP1B3. It is filed as in vitro ADME. The note with it: screening at 100 μm.

Turning to `COC[C@@]12CC[C@H](OC)[C@]34C([C@H]([C@H](OC)[C@H]13)[C@]1(O)[C@H]3[C@@H](OC(=O)c5ccccc5)[C@](O)(C[C@H]34)[C@@H](OC)[C@@H]1O)N(C)C2` [benzoylhypaconitine], at hOCT1, the “concentration in HEK293–hOCT1, fold higher than control” value is roughly 3.7 fold.
As to `C=C[C@H]1C[N@@]2CC[C@H]1C[C@@H]2[C@@H](O)c1ccnc2ccc(OC)cc12` [quinidine, reference compound], in [1], the “Tmax of aconitine in the liver” value is recorded as “postponed”.
In the case of `CCN1C[C@]2(COC)[C@H](O)C[C@H](OC)[C@@]34[C@@H]5C[C@@]6(O)[C@H](OC(=O)c7ccccc7)[C@@H]5[C@@](O)([C@@H]([C@H](OC)[C@H]23)[C@@H]14)[C@@H](O)[C@@H]6OC` [benzoylaconitine], the “concentration in HEK293–hOCT1, fold higher than control” value at hOCT1 was roughly 2.3 fold.
For `COC[C@]12CN(C)[C@@H]3[C@@H]4[C@H](OC)[C@H]1[C@@]3([C@@H](OC)C[C@H]2O)[C@@H]1C[C@@]2(O)[C@H](OC(=O)c3ccccc3)[C@@H]1[C@]4(OC(C)=O)[C@@H](O)[C@@H]2OC` [mesaconitine], the “concentration in hOATP1B1-transfected cells, fold of HEK293 mock cells” value at hOATP1B1 [2] is “approximately 2.7 fold”. Moreover, the “concentration in hOATP1B3-transfected cells, fold of HEK293 mock cells” value on hOATP1B3 [3] was roughly 3.4 fold. For the same compound, at hOCT1, the “concentration in HEK293–hOCT1, fold higher than control” value was “roughly 1.9 fold”.
Turning to `CC1(C)[C@@H](O)CC[C@]2(C)[C@H]3C(=O)C=C4[C@@H]5C[C@@](C)(C(=O)O)CC[C@]5(C)CC[C@@]4(C)[C@]3(C)CC[C@@H]12` [glycyrrhetinic acid], on hOATP2B1, 1070 nM corresponded to half-maximal inhibition (IC50) and the “inhibition of hOATP2B1” value is listed as “strong inhibitors”. In addition, on hOCT2, the 50% inhibitory concentration (IC50) stood at 7410 nM and the “inhibitory rate on hOCT2” value came out at 80.17%. At hOAT3, this compound gave an IC50 of 1830 nM.
Turning to `O=C(/C=C/c1ccc(O)cc1)c1ccc(O)cc1O` [isoliquiritigenin], the IC50 on hOCT2 came to 31400 nM; against hOAT3, 2180 nM.
In the case of `COC[C@]12CN(C)C3[C@@H]4[C@H](OC)[C@H]1[C@@]3([C@@H](OC)C[C@H]2O)[C@@H]1C[C@@]2(O)[C@H](OC(=O)c3ccccc3)[C@@H]1[C@]4(O)[C@@H](O)[C@@H]2OC` [benzoylmesaconitine], the “concentration in HEK293–hOCT1, fold higher than control” value on hOCT1 was roughly 2.2 fold.
As to `O=C(/C=C/c1ccc(O[C@@H]2O[C@H](CO)[C@@H](O)[C@H](O)[C@H]2O)cc1)c1ccc(O)cc1O` [isoliquiritin], the “inhibition of hOATP1B1” value at hOATP1B1 [4] is “strong inhibitors”. Moreover, at hOATP2B1, the “inhibition of hOATP2B1” value is “strong inhibitors”. Besides, the “inhibitory rate on hOCT2” value against hOCT2 turned out to be 71.9%. Further, the “inhibition of hOATP1B3” value against hOATP1B3 [5] is “strong inhibitors”.
Take `COC[C@@]12CC[C@H](OC)[C@]34C(C([C@H](OC)[C@H]13)[C@]1(OC(C)=O)[C@H]3[C@@H](OC(=O)c5ccccc5)[C@](O)(C[C@H]34)[C@@H](OC)[C@@H]1O)N(C)C2` [hypaconitine]: at hOCT1, the “concentration in HEK293–hOCT1, fold higher than control” value is on record as roughly 3.3 fold.
